proCasp3 act: activators of human procaspase-3 | P42574 | recombinant procaspase-3 D3A, Ac-DEVD-pNA absorbance 405 nm | activation, % at 8.5 µM | 0.11% of 330,000 active | AID 463141;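 active = activation above the mean of all tested compounds plus 3 SD, cut at about 21% in these data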
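Test system: Procaspase-3 D3A mutant; medium: Zinc-free HEPES/NaCl buffer with 0.01% Triton X-100 at pH 7.4; reagent: DEVD-pNA substrate; doses: one concentration, 8.5 µM nominal, 0.8% DMSO; times: 1 h preincubation plus 2 h reaction at 25 °C; signal: Epi-absorbance at 405 nm of released p-nitroaniline, 0 and 120 min; replicates: singlicate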
IDE cell inh: inhibits human insulin-degrading enzyme in HEK cells | inhibition, % at 5.59 µM | FAbetaB cleavage, fluorescence polarization | P14735 | 0.41% of 320,000 active;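 active = percent inhibition above the average of all tested compounds plus 3 SD, set per screening campaign, cut at about 16% in these data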;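 also: IDE supplied by intact live HEK cells; FP after avidin binding of uncleaved biotin substrate so inhibition keeps polarization high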
UBC13 polyUb: human UBC13 polyubiquitination inhibition | UBC13 polyubiquitin chain formation, TR-FRET | inhibition, % at 20 µM | 0.47% of 330,000 active | AID 485273; in the data active = inhibition above about 45%, passing the limit was not always enough
Target sequence (P61088 whole entry, looked up): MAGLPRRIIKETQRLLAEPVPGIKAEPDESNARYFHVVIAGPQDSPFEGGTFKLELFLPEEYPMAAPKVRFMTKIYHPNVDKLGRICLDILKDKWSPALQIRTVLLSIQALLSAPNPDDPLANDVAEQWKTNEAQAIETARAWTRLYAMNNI
procasp7 counter: counter-screen: procaspase-7 (human) activation | recombinant procaspase-7, Ac-DEVD-pNA absorbance 405 nm; D23A/D198A/D206A triple mutant, cannot self-cleave; scale: DMSO 0, 5 µM enzyme 100 | 0.093% of 330,000 active | activation, % at 8.5 µM | AID 463210;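 active = percent activation above the screen-wide mean plus 3 SD, cut at about 25% in these data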
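Assay system – Uncleavable procaspase-7 mutant enzyme · Quantity – 2 µM procaspase-7 mutant as dispensed · Times – 1 h preincubation, 2 h reaction · Dosing – single nominal 8.5 µM compound dose, 0.8% DMSO final · Buffer or medium – Zinc-free 50 mM HEPES buffer, pH 7.4, with NaCl and Triton X-100 · Detection – Epi-absorbance of released pNA at 405 nm, two timepoints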
IDE act: activators of human insulin-degrading enzyme in cells. HEK cells, FAbeta-B cleavage, fluorescence polarization; 0% vehicle, 100% cell-free pure enzyme wells. activation, % at 5.96 µM. 0.073% of 340,000 active. AID 493087;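 active = activation above the mean of all tested compounds plus 3 SD, set per screening campaign, cut at about 17% in these data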
PHOSPHO1 block: inhibitors of human PHOSPHO1 phosphatase; inhibition, % at 13.3 µM; AID 1565; 1.1% of 290,000 active; recombinant PHOSPHO1, absorbance phosphatase assay; Q8TCT1; in the data active = inhibition above about 60%
Target sequence (Q8TCT1 whole entry, looked up): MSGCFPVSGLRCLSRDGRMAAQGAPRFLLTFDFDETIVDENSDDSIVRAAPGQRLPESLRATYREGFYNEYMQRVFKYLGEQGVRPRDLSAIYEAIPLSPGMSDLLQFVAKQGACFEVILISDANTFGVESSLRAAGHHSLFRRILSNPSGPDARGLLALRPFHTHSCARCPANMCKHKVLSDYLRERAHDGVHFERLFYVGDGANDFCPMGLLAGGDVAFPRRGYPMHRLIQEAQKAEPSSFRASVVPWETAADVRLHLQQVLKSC
Casp3 counter: caspase-3 inhibition (UBC13 counter-screen); Recombinant caspase-3, Caspase-Glo 3/7 luminescence, 60 min; 4% of 1,400 active; shares compounds with UBC13 polyUb; inhibition, % at 20 µM; AID 488856;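 active = mean inhibition across replicates above about 26%, limit read from the data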
Target sequence (P42574 whole entry, looked up): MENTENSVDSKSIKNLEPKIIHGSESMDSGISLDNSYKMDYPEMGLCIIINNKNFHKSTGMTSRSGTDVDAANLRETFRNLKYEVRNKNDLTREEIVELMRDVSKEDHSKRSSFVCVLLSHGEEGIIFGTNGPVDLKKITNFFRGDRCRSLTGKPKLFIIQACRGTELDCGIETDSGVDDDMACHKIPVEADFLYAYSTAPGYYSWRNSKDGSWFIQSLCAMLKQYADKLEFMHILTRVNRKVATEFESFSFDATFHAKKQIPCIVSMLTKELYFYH
UBC13 confirm: human UBC13 polyubiquitin inhibition, confirmed; shares compounds with UBC13 polyUb; UBC13 polyubiquitination, TR-FRET, biochemical; inhibition, % at 10 µM; 68% of 1,400 active; in the data active = inhibition above about 45%
Large screens that a line does not name were inactive (follow-up assays come after a bar, where shown). An excerpt weighted towards active compounds, which were near 1.9% of everything screened.

CCN1CCN(Cc2ccc(NC(=O)c3cc(NC(=O)C(=O)c4c[nH]c5ccccc45)cc(OC)c3)cc2C(F)(F)F)CC1	UBC13 polyUb 55.4 | Casp3 counter inactive | UBC13 confirm 76.4
COCCn1c(SCc2nc3ccccc3c(=O)[nH]2)nc2ccccc2c1=O	none
CCOc1ccccc1Nc1nc(-c2sc(C)nc2C)cs1	none
CC(SCC(=O)Nc1ccc(F)cc1)c1nc2ccccc2c(=O)[nH]1 (stereo unspecified)	none
CCC(C)Nc1nc(-c2c[nH]c3ccccc23)cs1 (stereo unspecified)	none
O=C(CCC(=O)N1CCOc2ccc(Cl)cc21)NCCCN1CCN(c2ccccc2F)CC1	UBC13 polyUb 62 | Casp3 counter inactive | UBC13 confirm inactive
Cc1ccc(-c2[nH]c3cc(C(=O)NCCCn4ccnc4)ccc3c(=O)c2O)cc1	UBC13 polyUb 46 | Casp3 counter inactive | UBC13 confirm inactive
Cc1ccc(CN2CCC(CNC(=O)c3ccc(NC(=O)C4=CSCCO4)cc3)CC2)cc1	UBC13 polyUb 72 | Casp3 counter inactive | UBC13 confirm 96
O=C(CSc1ccccn1)N1CCN(c2ccccc2)CC1	none
C#CCOCCOCCOCCNc1nc(N2CCN(C(=O)CCCCCCCCCCNC(=O)[C@H](CCCCN)n3cc(CCCC(=O)O)nn3)CC2)nc(N2CCN(C(=O)CCCCCCCCCCNC(=O)[C@H](CCCN=C(N)N)n3cc(C[C@@H](C)CC)nn3)CC2)n1	UBC13 polyUb 123, IDE act 26 (no result: PHOSPHO1 block) | Casp3 counter inactive | UBC13 confirm 126
CCOc1ccc(C(C(=O)NCC2CCCO2)N(C(=O)c2snc(C(N)=O)c2N)c2ccccc2F)cc1 (stereo unspecified)	UBC13 polyUb 48 | Casp3 counter inactive | UBC13 confirm 48
O=C(CSc1nc2ccccc2c(=O)[nH]1)N1CCOCC1	none
O=C(C[n+]1cc(-c2ccc(Cl)c(Cl)c2)n2c1CCC2)N1c2ccccc2Sc2ccccc21	UBC13 polyUb 45 | Casp3 counter inactive | UBC13 confirm inactive
Cn1c(=O)c2c(ncn2Cc2ccccc2)n(C)c1=O	UBC13 polyUb 50 | Casp3 counter inactive | UBC13 confirm inactive
O=C(C1=C[C@@H](c2coc3ccccc3c2=O)C[C@@H](OCc2ccc(CO)cc2)O1)N1CCN(Cc2ccc3c(c2)OCO3)CC1	UBC13 polyUb 76 | Casp3 counter inactive | UBC13 confirm 57
C=CCn1c(=N)c(C(=O)NCCCOC)cc2c(=O)n3cccc(C)c3nc21	none
O=C1NC[C@@H](c2ccccc2)OC(=O)[C@@H](Cc2ccc(F)cc2)CC/C=C/C[C@@H]1CC(=O)N(CCO)Cc1ccccc1	none (no result: PHOSPHO1 block)
O=C(CSc1nc2ccsc2c(=O)n1Cc1ccccc1)NCC1CCCO1 (stereo unspecified)	UBC13 polyUb 55.3 | Casp3 counter inactive | UBC13 confirm 58.2
Cc1ccc2nc(-c3ccc(NC(=S)NC4CC(C)(C)NC(C)(C)C4)cc3)sc2c1	UBC13 polyUb 91.2 | Casp3 counter inactive | UBC13 confirm 96.1
C[C@@H]1C2CC(C/C2=N\NC(=O)c2ccncc2)C1(C)C (stereo partly specified)	none
C#CCOCCOCCOCCNc1nc(N2CCOCC2)nc(N2CCN(C(=O)CCCCCCCCCCNC(=O)[C@H](CO)n3cc(CCCCCN)nn3)CC2)n1	UBC13 polyUb 62 (no result: PHOSPHO1 block) | Casp3 counter inactive | UBC13 confirm inactive
C#CCOCCOCCOCCNc1nc(N2CCN(C(=O)[C@H](Cc3cc4ccccc4[nH]3)n3cc([C@@H](N)C(C)CC)nn3)CC2)nc(N2CCN(C(=O)[C@H](CCCCN)n3cc([C@@H](N)CC(C)C)nn3)CC2)n1 (stereo partly specified)	UBC13 polyUb 98 (no result: IDE act) | Casp3 counter inactive | UBC13 confirm 116
Cc1ccc(C(C(=O)NCC2CCCO2)N(C(=O)c2snc(C(N)=O)c2N)c2ccccc2F)o1 (stereo unspecified)	UBC13 polyUb 47 | Casp3 counter inactive | UBC13 confirm inactive
Cc1ccc(S(=O)(=O)N2CCOCC2)cc1NC(=O)Cn1nc(C)c([N+](=O)[O-])c1C	none (no result: PHOSPHO1 block)
CC(C)NC(=O)CSc1nc2ccccc2n1-c1ccccc1	none
CC(=O)N1CCC(C(=O)Nc2ccc(S(=O)(=O)N3CCCCC3)cc2)CC1	none
COc1cccc2sc(=NC(=O)CS(=O)(=O)c3ccc(Cl)cc3)n(C)c12	none (no result: PHOSPHO1 block)
COc1ccc(-n2nc(C(=O)NCc3cc(OC)ccc3OC)c3c4ccccc4n(C)c3c2=O)cc1	UBC13 polyUb 47 | Casp3 counter inactive | UBC13 confirm inconclusive
CCOc1ccc2nc(NC(=O)Nc3ccccc3)sc2c1	none
O=C1c2cccc3cccc(c23)C(=O)N1CCN1CCN(CC(O)COc2ccc3ccccc3c2)CC1 (stereo unspecified)	UBC13 polyUb 105.4 | Casp3 counter inactive | UBC13 confirm 112.0
COc1ccc(C[C@H]2CN3C(=NC[C@@H]3C(C)C)N2C[C@H](C)NC(=O)c2ccc(C)c(Br)c2)cc1	UBC13 polyUb 54.4 | Casp3 counter inactive | UBC13 confirm inactive
CC(C)CCN1C(Nc2ccccc2)=NC[C@@H]1C	none
C#CCOCCOCCOCCNc1nc(N2CCN(C(=O)[C@H](Cc3cc4ccccc4[nH]3)n3cc(C(N)CC(C)C)nn3)CC2)nc(N2CCN(C(=O)[C@H](CCC(=O)O)n3cc(C(N)[C@H](C)CC)nn3)CC2)n1 (stereo partly specified)	none
C/C(=N/NC(=O)c1ccc(C(C)(C)C)cc1)c1ccccn1	UBC13 polyUb 51 (no result: PHOSPHO1 block) | Casp3 counter 61 | UBC13 confirm 101
CCN1CCN(Cc2ccc(NC(=O)c3cc(NC(=O)c4cnn(-c5ccccc5)c4N)cc(OC)c3)cc2C(F)(F)F)CC1	UBC13 polyUb 78.6 | Casp3 counter inactive | UBC13 confirm 50.4
Cc1cc(C)c2sc(N(CCCN(C)C)C(=O)c3ccc(S(=O)(=O)N4CCc5ccccc5C4)cc3)nc2c1	UBC13 polyUb 87 (no result: PHOSPHO1 block) | Casp3 counter inactive | UBC13 confirm 112
CN(C)CCn1cnc2c(c1=N)C(c1ccccc1)c1ccc3ccccc3c1O2 (stereo unspecified)	UBC13 polyUb 48 | Casp3 counter inactive | UBC13 confirm 56
C#CCOCCOCCOCCNc1nc(N2CCN(C(=O)CCCCCCCCCCNC(=O)[C@H](CCCCN)n3cc(CCO)nn3)CC2)nc(N2CCN(C(=O)CCCCCCCCCCNC(=O)[C@H](CCCCN)n3cc(CCO)nn3)CC2)n1	UBC13 polyUb 117 (no result: PHOSPHO1 block) | Casp3 counter inactive | UBC13 confirm 125
CCOc1ccc(OCCn2c(=S)[nH]c3ccccc32)cc1	none (no result: proCasp3 act, IDE cell inh, procasp7 counter)
C[C@@H]1COC(=O)[C@@H](Cc2ccc(F)cc2)C/C=C\C[C@@H](CC(=O)N[C@H](CO)Cc2ccccc2)C(=O)N1	none (no result: PHOSPHO1 block)
CCOC(=O)c1nn(-c2ccccc2)c(=O)cc1OCC(=O)Nc1cc(C)ccc1OC	UBC13 polyUb 48.3 (no result: PHOSPHO1 block) | Casp3 counter inactive | UBC13 confirm inconclusive
CC[C@@H](C)[C@@H]1CN([C@@H](C)CN2CCC[C@H]2CN2C(N)=NC[C@@H]2Cc2ccccc2)C(=N)N1CCCC1CCCC1	UBC13 polyUb 71 (no result: PHOSPHO1 block) | Casp3 counter inactive | UBC13 confirm 73
CCCCCCCCn1ccc(=N)cc1	none
CCOC(=O)c1c(NC(=O)COC(=O)CNC(=O)c2ccc(Cl)cc2Cl)sc(C(=O)N(C)C)c1C	none (no result: PHOSPHO1 block)
CC1CC(C)CN(C(=O)C(Cc2ccccc2)NC(=O)c2ccccc2)C1 (stereo unspecified)	none (no result: PHOSPHO1 block)
CCCN(C(=O)c1cn(C)c(=O)c2ccccc12)c1ccccc1C	none

From PubChem
